MT stabilize HCS – microtubule stabilizers in HeLa cells. HeLa tubulin immunostaining HCS, 24 h; share of cells brighter than vehicle mean+2SD. % tubulin-high responders, % at 10 µM. actives 0.83% (n = 200,000). AID 2205;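 active means plate Z-score above 3 for both tubulin-high and condensed-nucleus cell shares, with cell loss under 80%, at 10 µM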;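 further: anti alpha tubulin signal scored within the nucleus-defined area of each cell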
NPY-Y2 antag – blocks the human neuropeptide Y Y2 receptor. NPY-Y2 expressing cells, antagonist mode. actives 0.99% (n = 140,000). inhibition, % at 2.7 µM. P49146;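 further: 0% = vehicle with agonist challenge and 100% = reference antagonist with challenge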
NPY-Y1 PAM-ag – potentiates or activates human NPY-Y1 receptor; P25929; NPY-Y1 expressing cells, potentiator/agonist activation; activation, % at 3.6 µM; actives 0.37% (n = 220,000); AID 1304; in the data active means activation above about 33%, passing the limit was not always enough;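 further: cells stimulated with NPY at EC10 then isoproterenol at EC100; 0% = low agonist plus stimulus and 100% = saturating agonist plus stimulus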
Target sequence (P25929 whole entry, looked up): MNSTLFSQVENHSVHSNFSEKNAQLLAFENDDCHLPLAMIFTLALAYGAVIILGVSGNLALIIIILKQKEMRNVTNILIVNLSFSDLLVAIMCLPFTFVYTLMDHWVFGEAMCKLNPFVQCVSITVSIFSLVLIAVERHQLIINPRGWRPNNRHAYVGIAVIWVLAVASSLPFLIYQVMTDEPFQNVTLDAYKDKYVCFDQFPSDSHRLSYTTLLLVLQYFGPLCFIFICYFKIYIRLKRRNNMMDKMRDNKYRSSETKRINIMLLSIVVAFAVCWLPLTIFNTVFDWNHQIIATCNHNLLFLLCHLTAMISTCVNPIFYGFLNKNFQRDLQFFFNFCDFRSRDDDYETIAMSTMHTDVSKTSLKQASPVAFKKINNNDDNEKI
NPY2 pot ag – potentiates or activates human NPY-Y2 receptor | activation, % at 3.6 µM | P49146 | AID 1359 | actives 0.45% (n = 220,000) | cells expressing NPY-Y2, potentiator/agonist read-out; in the data active means activation above about 27%;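 further: cells stimulated with NPY near EC25 plus isoproterenol at EC100; 0% = vehicle plus submaximal agonist and 100% = vehicle plus saturating agonist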
NPY-Y1 antag – antagonists of human neuropeptide Y receptor Y1; AID 1040; P25929; actives 1% (n = 200,000); inhibition, % at 3.6 µM; HEK293-CNG Y1 cells, membrane potential fluorescence; NPY at EC95, then isoproterenol;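 active means inhibition above the campaign mean inhibition of all tested compounds plus 3 SD, cut at about 20% in these data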;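 further: 0% = DMSO wells given NPY plus isoproterenol and 100% = isoproterenol alone without NPY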
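System: HEK293 cells with Y1 receptor plus CNG channel / Probe or stimulus: NPY 25 nM then isoproterenol 1 µM plus Ro 20-1724 25 µM / Compound: one concentration, 3.6 µM, in 0.4% DMSO / Schedule: compound incubation 1 h at room temperature, readout 45 min post-stimulation / Measured by: membrane potential fluorescence / Read-out: % inhibition of NPY effect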
bCat nuc transl – beta-catenin nuclear translocation modulation. HeLa beta-catenin nuclear translocation, immunofluorescence imaging. nuclear translocation activity, % at 5 µM. actives 0.3% (n = 190,000). AID 1665;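 active means nuclear translocation activity above 50% at 5 µM, with a well cell count of 50 or more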;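 further: per-cell ratio of nuclear to cytoplasmic median beta-catenin stain intensity; plate controls were DMSO negative control for no effect and GSK-3 inhibitor IX positive control for full effect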
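test system = HeLa cells, endogenous beta-catenin | dosing = single 5 µM dose plus 0.02–20 µM confirmation series | times = compound treatment 24 h, 37°C, 5% CO2 | technique = beta-catenin immunofluorescence imaging with DAPI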
NPY1 antag conf – human NPY-Y1 antagonism, confirmation. inhibition, % at 3.6 µM. AID 1254. actives 21% (n = 1,200). shares compounds with NPY-Y1 antag. HEK293-CNG NPY-Y1, membrane potential fluorescence, cAMP; NPY challenge against isoproterenol-raised cAMP; in the data active means inhibition above about 20%;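 further: 0% = vehicle with agonist plus stimulus and 100% = stimulus alone without agonist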
NPY-Y2 antag ct – human NPY-Y2 antagonism in NPY-Y1 counter-screen | shares compounds with NPY-Y1 antag | HEK293 NPY-Y2 CNG membrane potential fluorescence; cells given NPY, then isoproterenol | inhibition, % at 3.6 µM | actives 28% (n = 1,200) | AID 1255;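 further: 0% = DMSO with agonist challenge and 100% = reference antagonist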
* = called active by the depositor; . = no result given. An excerpt weighted towards active compounds, which were near 2.6% of everything screened. Unless noted, no stated cut-off is given here; in the data, active means inhibition above about 17%; inactive means the rest.

SMILES | MT stabilize HCS | NPY-Y2 antag | NPY-Y1 PAM-ag | NPY2 pot ag | NPY-Y1 antag | bCat nuc transl | NPY1 antag conf | NPY-Y2 antag ct
CCC(=O)N1CCN(c2ccccc2NC(=O)COc2cccc(C)c2)CC1 | 2 | 12 | -56 | -3 | 20* | . | 11 | 12
COc1cc(OC)cc(C(=O)N/N=C/c2ccc(OC)c(COc3ccc(F)cc3)c2)c1 | 16 | 12 | -53 | -80 | 61* | 213* | 16 | 31*
C=CCNCCCCOc1c(Cl)cc(C)cc1Br | 1 | 10 | -35 | -19 | 21* | 1 | 12 | 18*
COC(=O)c1ccc(OCC2c3cc(OC)c(OC)cc3CCN2C(=O)c2ccco2)cc1 (centres undefined) | 6 | 14 | -30 | -15 | 22* | 0 | 20 | 18*
Cc1ccc(NC(=S)N2CCCC(c3nc4ccc(C)cc4[nH]3)C2)c(C)c1 (centres undefined) | 2 | 0 | 10 | -18 | -4 | 0 | . | .
CCOC(=O)C1(Cc2ccccc2)CCN(Cc2cc(OC)c3c(c2)OCO3)CC1 | 3 | . | -1 | -8 | 25* | 0 | 7 | 10
Cn1ccnc1SCC(=O)Nc1nc2c(F)c(F)c(F)cc2s1 | 4 | . | 4 | -16 | 5 | -2 | . | .
COC(=O)C1=C(Nc2ccc(C)cc2)C=C(C)C(C(=O)OC)C1c1cccc(OC)c1 (centres undefined) | 18 | 10 | -72 | -25 | 24* | 57* | 11 | 11
c1ccc(-c2ccccc2OCCCCN2CCCCCC2)cc1 | 4 | . | -14 | -13 | 24* | -4 | 9 | 11
COC(=O)c1ccc(C2C(Oc3ccc(OC)cc3)C(=O)N2CCc2ccc(F)cc2)cc1 (centres undefined) | 1 | 16 | -12 | 0 | 21* | 0 | 7 | 7
O=C(O)c1ccc2c(c1)SC1=NS(=O)(=O)CCN12 | . | . | 11 | -13 | . | -5 | . | .
COc1ccc([N+](=O)[O-])cc1NS(=O)(=O)c1ccc(Cl)c(C(=O)Nc2sc3c(c2C#N)CCCCC3)c1 | 2 | . | 14 | -10 | 2 | -1 | . | .
Cn1nc(-c2ccccc2)cc1NS(=O)(=O)c1ccc(C#N)cc1 | . | . | -18 | 0 | . | 1 | . | .
O=C(c1cccc(C(F)(F)F)c1)C1CCCN(Cc2cccn2-c2ccccn2)C1 (centres undefined) | 3 | . | -60 | -39 | 59* | 0 | 34* | 38*
CCCCNCCOc1ccccc1-c1ccccc1 | 5 | 16 | -30 | 3 | 30* | 2 | 15 | 12
COc1cccc(NC(=O)CN2CCN(c3ccccc3F)CC2)c1 | 2 | 6 | -36 | -15 | 22* | . | 6 | 6
Cc1nnc(SCc2nnc(-c3cccs3)o2)n1Cc1ccccc1 | 4 | . | -3 | 16 | -3 | 0 | . | .
CCOC(=O)N1CCN(C(=O)C(=O)NNC(=O)COc2ccc(Cl)cc2)CC1 | 2 | 3 | -4 | 4 | -2 | -3 | . | .
CCOC(=O)Cn1nc(-c2ccccc2)nc1-c1ccccc1 | 6 | -2 | 3 | 4 | 12 | -1 | . | .
CCC/C=C(\CCC)C(NC(=O)OCC(C)C)c1ccc(C(=O)OC)cc1 (centres undefined) | 2 | 14 | -41 | -7 | 22* | -1 | 27* | 26*
COc1cccc(C2C3=C(Nc4[nH]n(-c5ccccc5)c(=O)c42)c2ccccc2C3=O)c1 (centres undefined) | 2 | -4 | -18 | 0 | -4 | 0 | . | .
COc1ccc(-c2cn3cccnc3n2)cc1Br | 2 | 1 | 6 | -7 | 4 | 1 | . | .
O=C1CC(c2ccccc2)CC(O)=C1C=Nc1ccccc1Cl (centres undefined) | 3 | 14 | -1 | 5 | 11 | 8 | . | .
O=C(Oc1coc(CSc2ncccn2)cc1=O)c1ccccc1[N+](=O)[O-] | 3 | . | 0 | -8 | -4 | . | . | .
COc1ccc(C2(C(=O)NC(C)C)CCCC2)cc1OC | 3 | 2 | -22 | -11 | -2 | -1 | . | .
SMILES | MT stabilize HCS | NPY-Y2 antag | NPY-Y1 PAM-ag | NPY2 pot ag | NPY-Y1 antag | bCat nuc transl | NPY1 antag conf | NPY-Y2 antag ct
Fc1ccccc1C1c2[nH]c3ccccc3c2CCN1Cc1cccn1-c1ncccn1 (centres undefined) | 3 | . | -21 | -49 | 29* | -1 | 8 | 14
COc1ccccc1N1CCN(C(=O)C2c3ccccc3Oc3ccccc32)CC1 | 26* | 14 | 2 | 4 | 23* | 95* | 7 | 12
COc1ccccc1NC(=O)Cn1c2ccccc2c2nc3n(c(=O)c21)CCS3 | 4 | . | -11 | 3 | 6 | -1 | . | .
Cc1nc2cc(F)ccc2n1C1CCN(S(=O)(=O)c2ccccc2)CC1 | 3 | -2 | 21 | 14 | 0 | -3 | . | .
Cc1ccc(C(c2nnnn2CCc2ccccc2)N2CCSCC2)cc1 (centres undefined) | 1 | 10 | 3 | 2 | 21* | . | 10 | 4
CCCCOc1ccc(CC(=O)NO)cc1 | 4 | -1 | -19 | 8 | 38* | -3 | 0 | 2
Cc1cccc(NC(=O)c2cc(Cl)nc3ccccc23)c1 | 1 | 16 | -107 | -58 | 24* | 0 | 8 | 12
Brc1csc(/C=N/Nc2nc3ccccc3s2)c1 | 5 | 1 | -12 | 1 | 3 | 0 | . | .
CN(C[C@H](Cc1ccccc1)N(C[C@H](Cc1ccccc1)N(CCc1cc(C(F)(F)F)cc(C(F)(F)F)c1)N=O)N=O)N=O | 4 | . | -12 | -14 | 22* | -2 | 19 | 8
COC(=O)c1ccc(C)c(NC(=O)C2COc3ccccc3O2)c1 (centres undefined) | 4 | 3 | -1 | -3 | 0 | 1 | . | .
Cc1ccccc1OCC(O)CN1CCN(C)CC1 (centres undefined) | 4 | . | -1 | -5 | 0 | 1 | . | .
Cc1ccc(NC(=S)N/N=C/c2ccc(Cl)c([N+](=O)[O-])c2)cc1 | 4 | 1 | 4 | -16 | 1 | -5 | . | .
OCC1(Cc2ccccc2Cl)CCN(C/C=C/c2ccccc2)CC1 | 4 | . | -22 | -29 | 27* | -2 | 15 | 12
CSc1ccc(CN2CCC(CO)(Cc3ccc(Cl)cc3)CC2)cc1 | 2 | . | -75 | -48 | 52* | -1 | 39* | 48*
CCOCCCNC(=O)C(c1ccc(Cl)cc1)N1CCN(c2ccccc2)CC1 (centres undefined) | 3 | . | . | . | . | 0 | . | .
